23 compounds from ChEMBL document CHEMBL4706541, “Design and synthesis of 1H-indazole-3-carboxamide derivatives as potent and selective PAK1 inhibitors with anti-tumour migration and invasion activities” (Eur J Med Chem, 2020) can be followed below.

Assay [1] addresses T1, Serine/threonine-protein kinase PAK 1 (Homo sapiens, UniProt Q13153). In words: Inhibition of full length recombinant human N-terminal GST/His6-tagged PAK1 expressed in sf9 insect cells using tetra LRRWSLG as substrate preincubated for 20 min followed by [gamma33P]ATP addition and measured after 120 mins by Hotspot assay.
A further assay deals with HCT-116. The assay is described as follows: Antiproliferative activity against human HCT-116 cells assessed as growth inhibition at 1 uM after 72 hrs by Cell Titer-Glo assay relative to control. Type of assay: functional. The conditions noted are these: read-out: GI. In a few lines: (§1)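 Cells kept at 37 °C in 5% CO2 and plated at 4000 per well. Treated with compound for 72 h. Viability read by CellTiter-Glo luminescence. Each compound run in duplicate, data as means ± SD.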
For orientation: Cellular ATP, detected with luciferase, serves as a proxy for viable cell number.

For another assay, the system named is MDA-MB-231. In words: Antiproliferative activity against human MDA-MB-231 cells assessed as growth inhibition at 1 uM after 72 hrs by Cell Titer-Glo assay relative to control. The assay is classed as functional. The conditions noted are these: read-out: GI. In short, it runs like this: as §1
Assay [2] deals with T1, Serine/threonine-protein kinase PAK 1. In words: Inhibition of PAK1 (unknown origin).
Assay [3] deals with Serine/threonine-protein kinase PAK 4 (Homo sapiens, UniProt O96013). In words: Inhibition of full length recombinant human N-terminal GST/His6-tagged PAK4 expressed in baculovirus infected sf9 insect cells using tetra LRRWSLG as substrate preincubated for 20 min followed by [gamma33P]ATP addition and measured after 120 mins by Hotspot assay.
Chain of Serine/threonine-protein kinase PAK 4 (O96013 whole entry): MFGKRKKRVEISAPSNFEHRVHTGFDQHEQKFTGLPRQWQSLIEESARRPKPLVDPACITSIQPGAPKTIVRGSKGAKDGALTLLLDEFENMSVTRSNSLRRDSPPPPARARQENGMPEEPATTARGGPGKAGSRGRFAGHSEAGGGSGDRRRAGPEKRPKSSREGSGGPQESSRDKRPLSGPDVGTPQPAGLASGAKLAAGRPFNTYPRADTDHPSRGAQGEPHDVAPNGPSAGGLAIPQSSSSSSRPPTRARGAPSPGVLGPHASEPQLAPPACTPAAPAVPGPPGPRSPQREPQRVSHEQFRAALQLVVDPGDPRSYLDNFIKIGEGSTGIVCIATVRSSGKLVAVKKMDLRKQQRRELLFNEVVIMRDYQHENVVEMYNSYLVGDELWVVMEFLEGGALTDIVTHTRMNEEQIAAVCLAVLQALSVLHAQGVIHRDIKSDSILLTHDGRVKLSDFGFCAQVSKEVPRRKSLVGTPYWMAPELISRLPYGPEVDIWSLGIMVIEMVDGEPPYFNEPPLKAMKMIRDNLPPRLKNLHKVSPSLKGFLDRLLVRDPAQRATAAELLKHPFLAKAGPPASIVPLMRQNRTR
Assay [4] deals with Voltage-gated inwardly rectifying potassium channel KCNH2 (Homo sapiens, UniProt Q12809). The assay is described as follows: Inhibition of human ERG.
Chain of Voltage-gated inwardly rectifying potassium channel KCNH2 (Q12809 whole entry): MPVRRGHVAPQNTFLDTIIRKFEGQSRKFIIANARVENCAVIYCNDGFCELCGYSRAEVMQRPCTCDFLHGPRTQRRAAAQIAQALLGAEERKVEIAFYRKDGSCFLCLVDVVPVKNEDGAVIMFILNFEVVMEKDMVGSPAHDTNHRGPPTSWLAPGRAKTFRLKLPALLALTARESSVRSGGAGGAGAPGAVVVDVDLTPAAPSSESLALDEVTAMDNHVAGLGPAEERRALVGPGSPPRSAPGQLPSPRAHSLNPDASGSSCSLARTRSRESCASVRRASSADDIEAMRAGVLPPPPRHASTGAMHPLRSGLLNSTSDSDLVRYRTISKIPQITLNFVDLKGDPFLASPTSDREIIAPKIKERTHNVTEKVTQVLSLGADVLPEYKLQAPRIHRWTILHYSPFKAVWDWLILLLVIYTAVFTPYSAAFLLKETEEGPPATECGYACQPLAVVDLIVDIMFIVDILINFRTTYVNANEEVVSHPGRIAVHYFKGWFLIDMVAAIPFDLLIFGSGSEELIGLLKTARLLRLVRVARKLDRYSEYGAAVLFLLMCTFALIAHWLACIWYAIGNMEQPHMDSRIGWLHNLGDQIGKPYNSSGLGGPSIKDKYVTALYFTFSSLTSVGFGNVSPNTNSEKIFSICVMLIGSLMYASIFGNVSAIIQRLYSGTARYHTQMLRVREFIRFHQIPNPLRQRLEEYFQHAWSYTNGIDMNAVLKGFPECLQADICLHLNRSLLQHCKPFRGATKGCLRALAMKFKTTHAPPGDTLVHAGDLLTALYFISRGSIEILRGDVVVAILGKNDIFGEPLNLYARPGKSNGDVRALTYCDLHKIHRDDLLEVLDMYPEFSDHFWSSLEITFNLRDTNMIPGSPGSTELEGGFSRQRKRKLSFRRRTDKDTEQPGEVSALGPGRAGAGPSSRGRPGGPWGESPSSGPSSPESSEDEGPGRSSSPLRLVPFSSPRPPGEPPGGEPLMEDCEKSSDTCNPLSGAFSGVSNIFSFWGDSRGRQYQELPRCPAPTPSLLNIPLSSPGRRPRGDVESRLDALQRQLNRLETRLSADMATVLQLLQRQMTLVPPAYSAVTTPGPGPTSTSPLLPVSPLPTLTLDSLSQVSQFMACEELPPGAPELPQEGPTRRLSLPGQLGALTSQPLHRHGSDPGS
The species entered for the next assay is Homo sapiens. The assay is described as follows: Selectivity index ratio of IC50 for inhibition of human PAK4 to IC50 for human PAK1. In a few lines: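 Compound tested from 10 µM in 3-fold serial dilutions in the HotSpot radiometric assay, with 20 min preincubation, 10 µM ATP/33P-ATP and 120 min at 25 °C. Filter-binding gives IC50. Selectivity is expressed as the PAK4 IC50 divided by the PAK1 IC50.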

T1 sequence (Q13153 whole entry): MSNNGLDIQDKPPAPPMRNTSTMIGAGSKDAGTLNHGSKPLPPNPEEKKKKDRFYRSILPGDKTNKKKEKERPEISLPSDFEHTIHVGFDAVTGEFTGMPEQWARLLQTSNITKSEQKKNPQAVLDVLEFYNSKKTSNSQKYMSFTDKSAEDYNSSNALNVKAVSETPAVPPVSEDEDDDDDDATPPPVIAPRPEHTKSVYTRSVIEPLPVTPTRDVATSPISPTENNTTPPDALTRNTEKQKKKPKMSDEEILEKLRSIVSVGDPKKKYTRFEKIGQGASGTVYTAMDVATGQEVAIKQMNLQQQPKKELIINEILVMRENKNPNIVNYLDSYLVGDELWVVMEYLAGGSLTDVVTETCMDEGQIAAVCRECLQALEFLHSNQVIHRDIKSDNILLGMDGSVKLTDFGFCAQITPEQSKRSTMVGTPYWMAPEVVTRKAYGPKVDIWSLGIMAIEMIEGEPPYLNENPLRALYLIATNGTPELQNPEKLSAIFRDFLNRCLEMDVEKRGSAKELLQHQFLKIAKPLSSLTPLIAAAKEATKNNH

As for `Cc1cccn(-c2ccc(-c3ccc4c(C(=O)NC5CCOCC5)n[nH]c4c3)c(Cl)c2)c1=O`, in assay [1], the IC50 – broadly, the midpoint of a concentration-inhibition curve – came to 744 nM. Besides, the figures for the inhibition of growth at 1 µM in the assay on HCT-116 and with MDA-MB-231 were 7.91% and 19.2%, respectively.

Turning to `Cc1cccn(-c2ccc(-c3ccc4c(C(=O)N5CCCC5)n[nH]c4c3)c(Cl)c2)c1=O`, the IC50 in assay [1] was more than 10000 nM.

For `Cc1cccn(-c2ccc(-c3ccc4c(C(=O)N5CCOCC5)n[nH]c4c3)c(Cl)c2)c1=O`, the IC50 in assay [1] is more than 10000 nM.

Consider `CNC(=O)c1n[nH]c2cc(-c3ccccc3Cl)ccc12`, for which the IC50 in assay [1] and in assay [2] was 5000 nM throughout.

On to `Cc1cccn(-c2ccc(-c3ccc4c(C(=O)NCC5CCOCC5)n[nH]c4c3)c(Cl)c2)c1=O`, for which the half-maximal inhibitory concentration (IC50) in assay [1] is 42 nM. Further, the inhibition of growth at 1 µM is 16.2% in the assay on HCT-116 and 9.45% with MDA-MB-231.

Consider `COCCNC(=O)c1n[nH]c2cc(-c3ccc(-n4cccc(C)c4=O)cc3Cl)ccc12`, for which the 50% inhibitory concentration (IC50) in assay [1] was found to be 71 nM. Also, the inhibition of growth at 1 µM in the assay with HCT-116 was determined as 10.3%; in the assay with MDA-MB-231, 3.07%.

On to `CNC(=O)c1n[nH]c2cc(-c3ccc(-n4ccccc4=O)cc3Cl)ccc12`, for which, in assay [1], the IC50 stood at 330 nM.

Take `Cc1cncc(-c2ccc(-c3ccc4c(C(=O)NCC5CC5)n[nH]c4c3)c(Cl)c2)n1`: the IC50 in assay [1] amounted to 777 nM.

Consider `Cc1cccn(-c2ccc(-c3ccc4c(C(=O)NCC5CC5)n[nH]c4c3)c(Cl)c2)c1=O`, for which the IC50 in assay [1] was 34 nM; in assay [3] it was more than 10000 nM. For the same compound, the results for the inhibition of growth at 1 µM in the assay on HCT-116 and with MDA-MB-231 were 10.8% and 6.87%, respectively.

Take `CNC(=O)c1n[nH]c2cc(-c3ccc(-c4cncc(C)n4)cc3Cl)ccc12`: the IC50 in assay [1] amounted to 159 nM. In addition, the figures for the inhibition of growth at 1 µM with HCT-116 and in the assay on MDA-MB-231 were 11.5% and 15.3%, respectively.

For `CNC(=O)c1n[nH]c2cc(-c3ccc(-c4cccc(C)n4)cc3Cl)ccc12`, in assay [1], the concentration for half-maximal inhibition (IC50) turned out to be 52 nM. The figures for the inhibition of growth at 1 µM with HCT-116 and in the assay with MDA-MB-231 were 7.16% and 8.12%, respectively.

For the compound `O=C(NCC1CC1)c1n[nH]c2cc(-c3ccc(-n4ccccc4=O)cc3Cl)ccc12`, the IC50 in assay [1] stood at 590 nM.

`Cc1cccn(-c2ccc(-c3ccc4c(C(=O)NC5CCN(C)CC5)n[nH]c4c3)c(Cl)c2)c1=O`: the IC50 in assay [1] came out at 143 nM.

Take `Cc1cccn(-c2ccc(-c3ccc4c(C(=O)NCC5CCN(C)CC5)n[nH]c4c3)c(Cl)c2)c1=O`: the IC50 in assay [1] was determined as 22 nM. The inhibition of growth at 1 µM in the assay with HCT-116 is 20.1%; in the assay with MDA-MB-231, 18.4%.

Consider `Cc1cccn(-c2ccc(-c3ccc4c(C(=O)NCCO)n[nH]c4c3)c(Cl)c2)c1=O`, for which, in assay [1], the IC50 was 66 nM. In addition, the inhibition of growth at 1 µM in the assay with HCT-116 turned out to be 19.2%; with MDA-MB-231 it was 17.4%.

In the case of `CCNC(=O)c1n[nH]c2cc(-c3ccc(-n4cccc(C)c4=O)cc3Cl)ccc12`, the IC50 in assay [4] is 90400 nM; in assay [1] it was 45 nM; in assay [3], more than 10000 nM. The Ratio IC50 in the assay filed under Homo sapiens was more than 200. For the same compound, the results for the inhibition of growth at 1 µM in the assay with HCT-116 and in the assay with MDA-MB-231 were 9.37% and 10.2%, respectively.

Regarding `Cc1cccn(-c2ccc(-c3ccc4c(C(=O)NCCc5ccncc5)n[nH]c4c3)c(Cl)c2)c1=O`, the IC50 in assay [1] stood at 21 nM. Besides, the inhibition of growth at 1 µM in the assay on HCT-116 came out at 15.3%; in the assay with MDA-MB-231, 8.42%.

Turning to `Cc1cccn(-c2ccc(-c3ccc4c(C(=O)Nc5ccncc5)n[nH]c4c3)c(Cl)c2)c1=O`, the IC50 in assay [1] stood at 16 nM. In addition, the inhibition of growth at 1 µM with HCT-116 came to 4.41%; in the assay with MDA-MB-231, 6.59%.

`CNC(=O)c1n[nH]c2cc(-c3ccc(-n4cccc(C)c4=O)cc3Cl)ccc12`: the IC50 in assay [1] was 16 nM; in assay [3], more than 10000 nM. Also, the inhibition of growth at 1 µM in the assay with HCT-116 worked out at 17.2%; with MDA-MB-231, 13.2%.

In turn, `CN[C@@H]1C[C@H]2O[C@@](C)([C@@H]1OC)n1c3ccccc3c3c4c(c5c6ccccc6n2c5c31)C(=O)NC4` came in with a concentration for half-maximal inhibition (IC50) in assay [4] of 90400 nM.

As to `Cc1nc(Nc2n[nH]c3c2CN(C(=O)N[C@H](CN(C)C)c2ccccc2)C3(C)C)c2sccc2n1` [PF-03758309], in assay [4], the concentration for half-maximal inhibition (IC50) was 41100 nM. Besides, the inhibition of growth at 1 µM in the assay with HCT-116 was determined as 83.2%; in the assay on MDA-MB-231 it was 62.6%.

Regarding `Cc1cccn(-c2ccc(-c3ccc4c(C(=O)NCc5ccccc5)n[nH]c4c3)c(Cl)c2)c1=O`, in assay [1], the IC50 is 92 nM. Besides, the inhibition of growth at 1 µM came out at 13.2% in the assay with HCT-116 and 9.66% in the assay with MDA-MB-231.

Take `Cc1cccc(-c2ccc(-c3ccc4c(C(=O)NCC5CC5)n[nH]c4c3)c(Cl)c2)n1`: the IC50 in assay [1] is 229 nM.
